Laboratory results reported in ChEMBL document CHEMBL1129639, “Synthesis and cardiotonic activity of novel pyrimidine derivatives: crystallographic and quantum chemical studies” (J Med Chem, 1996).
Values belong to the molecule of their own block, whether it stands above or below them.

Columns and labels:
Cavia porcellus [1] = organism: Cavia porcellus; assay: Compound was evaluated for its effect on the frequency rate of spontaneously beating atria from Reserpine-treated guinea pigs as percentage variation from the control at different concentration of 10E-5 M; format: functional
Procedure, shortened: (§1)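 Atria from reserpine-treated guinea pigs (reserpine 2 mg/kg ip, 48 and 24 h before death; only tyramine-unresponsive preparations used). Bath solution at 29 °C, gassed 95% O2/5% CO2, pH 7.5, resting tension […]. After 90 min equilibration, compound added cumulatively, 5 min per concentration. Isometric developed-tension amplitude or beating rate given as % variation from untreated control. Mean ± SEM, 6-10 assays.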

Cavia porcellus [2] = organism: Cavia porcellus; assay: Compound was evaluated for its effect on the frequency rate of spontaneously beating atria from Reserpine-treated guinea pigs as percentage variation from the control at different concentration of 10E-4 M; format: functional; procedure, shortened: as §1
Cavia porcellus [3] = organism: Cavia porcellus; assay: Compound was evaluated for its effect on the frequency rate of spontaneously beating atria from Reserpine-treated guinea pigs as percentage variation from the control at different concentration of 3 x 10E-5 M; format: functional; procedure, shortened: as §1
Cavia porcellus [4] = organism: Cavia porcellus; assay: Compound was evaluated for its effect on the frequency rate of spontaneously beating atria from Reserpine-treated guinea pigs as percentage variation from the control at different concentration of 10E-3 M; format: functional; procedure, shortened: as §1
Cavia porcellus [5] = organism: Cavia porcellus; assay: Effect on the contractile force of spontaneously beating atria from Reserpine-treated guinea pigs as percentage variation from the control at concentration of 3 x 10E-4 M; format: functional; procedure, shortened: as §1
Cavia porcellus [6] = organism: Cavia porcellus; assay: Effect on the contractile force of spontaneously beating atria from Reserpine-treated guinea pigs as percentage variation from the control at concentration of 3 x 10E-6 M; format: functional; procedure, shortened: as §1
Cavia porcellus [7] = organism: Cavia porcellus; assay: Effect on the contractile force of spontaneously beating atria from Reserpine-treated guinea pigs as percentage variation from the control at concentration of 10E-6 M; format: functional; procedure, shortened: as §1
Cavia porcellus [8] = organism: Cavia porcellus; assay: Compound was evaluated for its effect on the frequency rate of spontaneously beating atria from Reserpine-treated guinea pigs as percentage variation from the control at different concentration of 3 x 10E-4 M; format: functional; procedure, shortened: as §1
Cavia porcellus [9] = organism: Cavia porcellus; assay: Effect on the contractile force of spontaneously beating atria from Reserpine-treated guinea pigs as percentage variation from the control at concentration of 10E-5 M; format: functional; procedure, shortened: as §1
Cavia porcellus [10] = organism: Cavia porcellus; assay: Effect on the contractile force of spontaneously beating atria from Reserpine treated guinea pigs as percentage variation from the control at concentration of 10E-4 M; format: functional; procedure, shortened: as §1
Cavia porcellus [11] = organism: Cavia porcellus; assay: Effect on the contractile force of spontaneously beating atria from Reserpine-treated guinea pigs as percentage variation from the control at concentration of 3 x 10E-5 M; format: functional; procedure, shortened: as §1
Cavia porcellus [12] = organism: Cavia porcellus; assay: Compound was evaluated for its effect on the frequency rate of spontaneously beating atria from Reserpine-treated guinea pigs as percentage variation from the control at concentration of 3 x 10E-6 M; format: functional; procedure, shortened: as §1
Cavia porcellus [13] = organism: Cavia porcellus; assay: Effect on the contractile force of spontaneously beating atria from Reserpine-treated guinea pigs as percentage variation from the control at concentration of 10E-3 M; format: functional; procedure, shortened: as §1
Cavia porcellus [14] = organism: Cavia porcellus; assay: Effect on the frequency rate of spontaneously beating atria from Reserpine-treated guinea pigs as percentage variation from the control at concentration of 10E-6 M; format: functional; procedure, shortened: as §1
Cavia porcellus [15] = organism: Cavia porcellus; assay: Effect on the frequency rate of spontaneously beating atria from Reserpine-treated guinea pigs as percentage variation from the control at concentration of 10E-4 M; format: functional; procedure, shortened: as §1
Cavia porcellus [16] = organism: Cavia porcellus; assay: Inotropic Response in Electrically Driven Left Atrium from Reserpine-Treated Guinea Pigs in the presence of 2 U/mL of adenosine deaminase (ADA) at 10E-5 M; format: functional
Procedure, shortened: (§2)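 Electrically driven left atrium from reserpine-treated guinea pigs (tyramine-unresponsive), 29 °C, pH 7.5, resting tension […], 90 min equilibration. Compound dissolved in DMSO and added cumulatively, 5 min per step. Where used, adenosine deaminase was preincubated 20 min, and basal force was taken after ADA addition. Developed tension given as % change over control. Mean ± SEM of six assays.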

Cavia porcellus [17] = organism: Cavia porcellus; assay: Inotropic effect in electrically driven left atrium from reserpine-treated guinea pigs at concentration of 3 x 10E-5 M; format: functional, Cardiac atrium; procedure, shortened: as §2
Cavia porcellus [18] = organism: Cavia porcellus; assay: Inotropic effect in electrically driven left atrium from reserpine-treated guinea pigs at concentration of 3 x 10E-6 M; format: functional, Cardiac atrium; procedure, shortened: as §2
Cavia porcellus [19] = organism: Cavia porcellus; assay: Inotropic Response in Electrically Driven Left Atrium from Reserpine-Treated Guinea Pigs in the presence of 2 U/mL of adenosine deaminase (ADA) at 3 x 10E-4 M; format: functional; procedure, shortened: as §2
Cavia porcellus [20] = organism: Cavia porcellus; assay: Inotropic Response in Electrically Driven Left Atrium from Reserpine-Treated Guinea Pigs in the absence of adenosine deaminase (ADA) at 10E-4 M; format: functional; procedure, shortened: as §2
Adenosine receptor A1 = biological target: T1, Adenosine receptor A1 (Cavia porcellus, UniProt P47745); assay: Inhibition of [3H]-CHA binding to Adenosine A1 receptor in guinea pig heart
T1 sequence (P47745 whole entry): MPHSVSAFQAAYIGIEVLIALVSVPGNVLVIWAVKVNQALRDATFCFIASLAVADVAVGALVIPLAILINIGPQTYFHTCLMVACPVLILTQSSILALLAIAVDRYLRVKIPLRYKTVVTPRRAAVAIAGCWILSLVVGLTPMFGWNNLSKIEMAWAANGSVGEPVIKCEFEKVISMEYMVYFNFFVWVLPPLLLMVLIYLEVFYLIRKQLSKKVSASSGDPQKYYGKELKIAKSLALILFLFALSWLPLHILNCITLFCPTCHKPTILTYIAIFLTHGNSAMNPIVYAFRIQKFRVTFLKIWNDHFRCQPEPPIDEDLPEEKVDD
Procedure, shortened: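 Guinea pig heart membranes prepared in 50 mM Tris-HCl pH 7.4 and pretreated with adenosine deaminase 2 IU/mL for 30 min at 37 °C. Incubated with 1 nM [3H]CHA, membranes from 15 mg tissue, 120 min at 23 °C. Bound ligand separated by GF/B filtration; nonspecific binding defined with (R)-PIA. Six concentrations tested in triplicate; IC50 by probit analysis.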

Cavia porcellus [21] = organism: Cavia porcellus; assay: Inotropic Response in Electrically Driven Left Atrium from Reserpine-Treated Guinea Pigs in the presence of 2 U/mL of adenosine deaminase (ADA) at 10E-4 M; format: functional; procedure, shortened: as §2
Cavia porcellus [22] = organism: Cavia porcellus; assay: Inotropic Response in Electrically Driven Left Atrium from Reserpine-Treated Guinea Pigs in the absence of adenosine deaminase (ADA) at 3 x 10E-4 M; format: functional; procedure, shortened: as §2
Cavia porcellus [23] = organism: Cavia porcellus; assay: Compound was evaluated for its effect on the frequency rate of spontaneously beating atria from Reserpine-treated guinea pigs as percentage variation from the control at concentration of 3 x 10E-5 M; format: functional; procedure, shortened: as §1
Cavia porcellus [24] = organism: Cavia porcellus; assay: Inotropic effect in electrically driven left atrium from reserpine-treated guinea pigs at concentration of 3 x 10E-4 M; format: functional, Cardiac atrium; procedure, shortened: as §2
Cavia porcellus [25] = organism: Cavia porcellus; assay: Compound was evaluated for its effect on the frequency rate of spontaneously beating atria from Reserpine-treated guinea pigs as percentage variation from the control at concentration of 3 x 10E-4 M; format: functional; procedure, shortened: as §1
Cavia porcellus [26] = organism: Cavia porcellus; assay: Inotropic effect in electrically driven left atrium from reserpine-treated guinea pigs at concentration of 10E-3 M; format: functional, Cardiac atrium; procedure, shortened: as §2
Cavia porcellus [27] = organism: Cavia porcellus; assay: Inotropic Response in Electrically Driven Left Atrium from Reserpine-Treated Guinea Pigs in the absence of adenosine deaminase (ADA) at 3 x 10E-5 M; format: functional; procedure, shortened: as §2
Cavia porcellus [28] = organism: Cavia porcellus; assay: Effect on the frequency rate of spontaneously beating atria from Reserpine-treated guinea pigs as percentage variation from the control at concentration of 10E-5 M; format: functional; procedure, shortened: as §1
Cavia porcellus [29] = organism: Cavia porcellus; assay: Inotropic effect in electrically driven left atrium from reserpine-treated guinea pigs at concentration of 10E-6 M; format: functional, Cardiac atrium; procedure, shortened: as §2
Cavia porcellus [30] = organism: Cavia porcellus; assay: Inotropic Response in Electrically Driven Left Atrium from Reserpine-Treated Guinea Pigs in the presence of 2 U/mL of adenosine deaminase (ADA) at 10E-3 M; format: functional; procedure, shortened: as §2
Cavia porcellus [31] = organism: Cavia porcellus; assay: Inotropic Response in Electrically Driven Left Atrium from Reserpine-Treated Guinea Pigs in the presence of 2 U/mL of adenosine deaminase (ADA) at 3 x 10E-6 M; format: functional; procedure, shortened: as §2
Cavia porcellus [32] = organism: Cavia porcellus; assay: Inotropic Response in Electrically Driven Left Atrium from Reserpine-Treated Guinea Pigs in the absence of adenosine deaminase (ADA) at 3 x 10E-6 M; format: functional; procedure, shortened: as §2
Cavia porcellus [33] = organism: Cavia porcellus; assay: Inotropic Response in Electrically Driven Left Atrium from Reserpine-Treated Guinea Pigs in the presence of 2 U/mL of adenosine deaminase (ADA) at 3 x 10E-5 M; format: functional; procedure, shortened: as §2
Cavia porcellus [34] = organism: Cavia porcellus; assay: Inotropic Response in Electrically Driven Left Atrium from Reserpine-Treated Guinea Pigs in the absence of adenosine deaminase (ADA) at 10E-3 M; format: functional; procedure, shortened: as §2
Cavia porcellus [35] = organism: Cavia porcellus; assay: Inotropic effect in electrically driven left atrium from reserpine-treated guinea pigs at concentration of 10E-5 M; format: functional, Cardiac atrium; procedure, shortened: as §2
Cavia porcellus [36] = organism: Cavia porcellus; assay: Inotropic effect in electrically driven left atrium from reserpine-treated guinea pigs at concentration of 10E-4 M; format: functional, Cardiac atrium; procedure, shortened: as §2
Cavia porcellus [37] = organism: Cavia porcellus; assay: Inotropic Response in Electrically Driven Left Atrium from Reserpine-Treated Guinea Pigs in the absence of adenosine deaminase (ADA) at 10E-5 M; format: functional; procedure, shortened: as §2
Cavia porcellus [38] = organism: Cavia porcellus; assay: Effect on the frequency rate of spontaneously beating atria from Reserpine-treated guinea pigs as percentage variation from the control at concentration of 10E-3 M; format: functional; procedure, shortened: as §1

Structure (SMILES): CN(C)c1ncc(C(=O)O)c(C(C)(C)C)n1
- Variation (Cavia porcellus [1]): 3.33%
- Variation (Cavia porcellus [2]): 3.71%
- Variation (Cavia porcellus [3]): 3.33%
- Variation (Cavia porcellus [4]): 11.11%
- Variation (Cavia porcellus [5]): 14.21%
- Variation (Cavia porcellus [6]): 7.58%
- Variation (Cavia porcellus [7]): 3.51%
- Variation (Cavia porcellus [8]): 7.42%
- Variation (Cavia porcellus [9]): 9.67%
- Variation (Cavia porcellus [10]): 13.23%
- Variation (Cavia porcellus [11]): 12.51%
- Variation (Cavia porcellus [12]): 3.33%
- Variation (Cavia porcellus [13]): 18.64%
- Variation (Cavia porcellus [14]): 0%

- IC50 (Adenosine receptor A1): 583 µM
Structure (SMILES): CN(C)c1ncc(C(=O)O)c(Cc2ccccc2)n1
- Variation (Cavia porcellus [15]): -5.02%
- Increase (Cavia porcellus [16]): 4.76%
- Variation (Cavia porcellus [17]): 24.7%
- Variation (Cavia porcellus [18]): 9.7%
- Increase (Cavia porcellus [19]): 33.3%
- Variation (Cavia porcellus [5]): 67.75%
- Increase (Cavia porcellus [20]): 44.95%
- Increase (Cavia porcellus [21]): 19.1%
- Variation (Cavia porcellus [6]): 9.37%
- Increase (Cavia porcellus [22]): 66.21%
- Variation (Cavia porcellus [23]): -3.85%
- Variation (Cavia porcellus [24]): 53%
- Variation (Cavia porcellus [25]): -5.69%
- Variation (Cavia porcellus [7]): 3.52%
- Variation (Cavia porcellus [26]): 78.6%
- Increase (Cavia porcellus [27]): 33.61%
- Variation (Cavia porcellus [9]): 15.24%
- Variation (Cavia porcellus [28]): 0%
- Variation (Cavia porcellus [29]): 3.23%
- Increase (Cavia porcellus [30]): 57.2%
- Increase (Cavia porcellus [31]): 0%
- Increase (Cavia porcellus [32]): 11.21%
- Variation (Cavia porcellus [10]): 35.26%
- Variation (Cavia porcellus [11]): 22.89%
- Increase (Cavia porcellus [33]): 9.52%
- Variation (Cavia porcellus [12]): 0%
- Variation (Cavia porcellus [13]): 88.05%
- Increase (Cavia porcellus [34]): 88.35%
- Variation (Cavia porcellus [35]): 16.5%
- Variation (Cavia porcellus [14]): 0%
- Variation (Cavia porcellus [36]): 36.3%
- Increase (Cavia porcellus [37]): 27.41%
- Variation (Cavia porcellus [38]): -10.25%
